Assay results as given in ChEMBL document CHEMBL3098105, “7,7'-Diazaindirubin--a small molecule inhibitor of casein kinase 2 in vitro and in cells” (Bioorg Med Chem, 2014).
pIC50: −log10 of the molar value.

How the values were obtained:
[1] = system: MDA-MB-435; test: Antiproliferative activity against human MDA-MB-435 cells after 3 days by sulforhodamine B assay; assay type: functional; conditions: MDA-MB-435, 72 h
How it was run: (§1)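 Tested in the NCI 60 cell line panel. GI50 is the concentration giving 50% inhibition of cell growth, and values are the mean of two series of tests.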

[2] = biological target: Protein kinase C theta type (Homo sapiens) (UniProt Q04759); test: Inhibition of human PKCtheta assessed as residual activity at 1 uM relative to control
[3] = biological target: Maternal embryonic leucine zipper kinase (Homo sapiens) (UniProt Q14680); test: Inhibition of human MELK assessed as residual activity at 1 uM relative to control
[4] = biological target: Serine/threonine-protein kinase 4 (Homo sapiens) (UniProt Q13043); test: Inhibition of human MST1 assessed as residual activity at 1 uM relative to control
[5] = system: HT-29; test: Antiproliferative activity against human HT-29 cells after 3 days by SRB assay; assay type: functional, cell-based; conditions: HT-29, 72 h
How it was run: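 Cells grown at 37 °C, 5% CO2, with 10% heat-inactivated FBS: LXFL529L in RPMI 1640, MCF7 and HT29 in DMEM. Seeded, allowed 24 h growth, then exposed to the drug at various concentrations for 3 days in serum medium. Fixed with TCA for 1 h at 4 °C, stained with 0.4% SRB, eluted in 10 mM Tris pH 10.5, read at 570 nm as % T/C. IC50 taken from dose–response curves of at least three independent experiments.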

[6] = biological target: Tyrosine-protein kinase receptor TYRO3 (Homo sapiens) (UniProt Q06418); test: Inhibition of human Rse assessed as residual activity at 1 uM relative to control
[7] = Antiproliferative activity against human UO31 cells after 3 days by sulforhodamine B assay; assay type: functional; conditions: UO-31, 72 h
[8] = biological target: Serine/threonine-protein kinase BRSK2 (Homo sapiens) (UniProt Q8IWQ3); test: Inhibition of human BrSK2 assessed as residual activity at 1 uM relative to control
[9] = biological target: Casein kinase I isoform gamma-3 (Homo sapiens) (UniProt Q9Y6M4); test: Inhibition of human CK1gamma3 assessed as residual activity at 1 uM relative to control
[10] = biological target: Serine/threonine-protein kinase Chk2 (Homo sapiens) (UniProt O96017); test: Inhibition of human CHK2 assessed as residual activity at 1 uM relative to control
[11] = system: HOP-62; test: Antiproliferative activity against human HOP62 cells after 3 days by sulforhodamine B assay; assay type: functional; conditions: HOP-62, 72 h; how it was run: as §1
[12] = biological target: Protein kinase C alpha type (Homo sapiens) (UniProt P17252); test: Inhibition of human PKCalpha assessed as residual activity at 1 uM relative to control
[13] = biological target: Focal adhesion kinase 1 (Homo sapiens) (UniProt Q05397); test: Inhibition of FAK fl (unknown origin) assessed as residual activity at 10 uM relative to control
[14] = biological target: MAP kinase-activated protein kinase 5 (Homo sapiens) (UniProt Q8IW41); test: Inhibition of human PRAK assessed as residual activity at 1 uM relative to control
[15] = system: NCI-H322M; test: Antiproliferative activity against human NCI-H322M cells after 3 days by sulforhodamine B assay; assay type: functional; conditions: 72 h; how it was run: as §1
[16] = biological target: BDNF/NT-3 growth factors receptor (Homo sapiens) (UniProt Q16620); test: Inhibition of human TrkB assessed as residual activity at 1 uM relative to control
[17] = system: U-251; test: Antiproliferative activity against human U251 cells after 3 days by sulforhodamine B assay; assay type: functional; conditions: U-251, 72 h
[18] = biological target: Rho-associated protein kinase 2 (Homo sapiens) (UniProt O75116); test: Inhibition of human ROCK-2 assessed as residual activity at 1 uM relative to control
[19] = system: MDA-MB-231; test: Antiproliferative activity against human MDA-MB-231 cells after 3 days by sulforhodamine B assay; assay type: functional; conditions: MDA-MB-231, 72 h; how it was run: as §1
[20] = biological target: Misshapen-like kinase 1 (Homo sapiens) (UniProt Q8N4C8); test: Inhibition of human MINK assessed as residual activity at 1 uM relative to control
[21] = biological target: Cytoplasmic tyrosine-protein kinase BMX (Homo sapiens) (UniProt P51813); test: Inhibition of human Bmx assessed as residual activity at 1 uM relative to control
[22] = biological target: Calcium/calmodulin-dependent protein kinase type IV (Homo sapiens) (UniProt Q16566); test: Inhibition of human CaMK4 assessed as residual activity at 1 uM relative to control
[23] = system: TK-10; test: Antiproliferative activity against human TK10 cells after 3 days by sulforhodamine B assay; assay type: functional; conditions: TK-10, 72 h
[24] = biological target: Mast/stem cell growth factor receptor Kit (Homo sapiens) (UniProt P10721); test: Inhibition of KIT (unknown origin) assessed as residual activity at 10 uM relative to control
[25] = system: SN12C; test: Antiproliferative activity against human SN12C cells after 3 days by sulforhodamine B assay; assay type: functional; conditions: 72 h
[26] = system: MCF7; test: Cell cycle arrest in human MCF7 cells assessed as accumulation at S phase at 0.5 uM after 24 hrs using propidium iodide staining by FACS analysis (reference value: 18.59%); assay type: functional
[27] = biological target: Serine/threonine-protein kinase TAO3 (Homo sapiens) (UniProt Q9H2K8); test: Inhibition of human TAO3 assessed as residual activity at 1 uM relative to control
[28] = biological target: Tyrosine-protein kinase JAK2 (Homo sapiens) (UniProt O60674); test: Inhibition of JAK2 (unknown origin) assessed as residual activity at 1 uM relative to control
[29] = Antiproliferative activity against human OVCAR5 cells after 3 days by sulforhodamine B assay; assay type: functional; conditions: OVCAR-5, 72 h; how it was run: as §1
[30] = biological target: Protein kinase C epsilon type (Homo sapiens) (UniProt Q02156); test: Inhibition of human PKCepsilon assessed as residual activity at 1 uM relative to control
[31] = biological target: Mitogen-activated protein kinase 9 (Homo sapiens) (UniProt P45984); test: Inhibition of human JNK2alpha2 assessed as residual activity at 1 uM relative to control
[32] = Antiproliferative activity against human RXF393 cells after 3 days by sulforhodamine B assay; assay type: functional; conditions: RXF 393, 72 h; how it was run: as §1
[33] = biological target: CDK9/cyclin T1 (Homo sapiens) (UniProt O60563+P50750); test: Inhibition of human CDK9/cyclin T1 assessed as residual activity at 1 uM relative to control; assay type: protein-complex assay
[34] = biological target: Tyrosine-protein kinase Fgr (Homo sapiens) (UniProt P09769); test: Inhibition of FGR (unknown origin) assessed as residual activity at 1 uM relative to control
[35] = biological target: Tyrosine-protein kinase Fyn (Homo sapiens) (UniProt P06241); test: Inhibition of human Fyn assessed as residual activity at 1 uM relative to control
[36] = biological target: Activated CDC42 kinase 1 (Homo sapiens) (UniProt Q07912); test: Inhibition of human ACK1 assessed as residual activity at 1 uM relative to control
[37] = biological target: Serine/threonine-protein kinase Nek3 (Homo sapiens) (UniProt P51956); test: Inhibition of human NEK3 assessed as residual activity at 1 uM relative to control

Chain of Activated CDC42 kinase 1 (Homo sapiens) (Q07912 whole entry, looked up): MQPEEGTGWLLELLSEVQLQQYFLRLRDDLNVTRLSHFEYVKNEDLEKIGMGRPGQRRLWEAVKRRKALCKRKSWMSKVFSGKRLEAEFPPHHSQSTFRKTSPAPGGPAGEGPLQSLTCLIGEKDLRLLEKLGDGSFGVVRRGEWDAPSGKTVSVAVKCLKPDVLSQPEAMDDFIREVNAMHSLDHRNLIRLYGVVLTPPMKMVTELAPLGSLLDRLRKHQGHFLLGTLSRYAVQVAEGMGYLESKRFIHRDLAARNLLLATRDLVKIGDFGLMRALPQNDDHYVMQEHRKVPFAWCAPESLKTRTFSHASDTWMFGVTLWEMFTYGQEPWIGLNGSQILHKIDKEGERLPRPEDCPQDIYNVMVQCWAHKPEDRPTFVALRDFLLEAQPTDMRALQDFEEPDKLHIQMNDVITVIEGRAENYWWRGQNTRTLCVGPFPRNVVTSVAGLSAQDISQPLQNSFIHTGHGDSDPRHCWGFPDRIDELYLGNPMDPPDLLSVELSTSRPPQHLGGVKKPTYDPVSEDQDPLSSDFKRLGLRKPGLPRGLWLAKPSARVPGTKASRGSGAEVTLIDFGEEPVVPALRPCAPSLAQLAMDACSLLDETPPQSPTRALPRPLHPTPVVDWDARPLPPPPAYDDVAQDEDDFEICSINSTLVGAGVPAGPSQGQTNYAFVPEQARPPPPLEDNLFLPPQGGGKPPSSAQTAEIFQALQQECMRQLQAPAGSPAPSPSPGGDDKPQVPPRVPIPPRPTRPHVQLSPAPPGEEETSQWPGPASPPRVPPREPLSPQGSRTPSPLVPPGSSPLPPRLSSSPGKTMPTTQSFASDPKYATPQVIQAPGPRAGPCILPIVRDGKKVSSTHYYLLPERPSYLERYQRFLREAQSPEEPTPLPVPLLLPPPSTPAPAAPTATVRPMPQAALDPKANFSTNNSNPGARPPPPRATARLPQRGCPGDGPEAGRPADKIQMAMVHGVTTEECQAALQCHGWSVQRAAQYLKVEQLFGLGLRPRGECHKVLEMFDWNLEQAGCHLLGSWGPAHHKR
Chain of MAP kinase-activated protein kinase 5 (Homo sapiens) (Q8IW41 whole entry): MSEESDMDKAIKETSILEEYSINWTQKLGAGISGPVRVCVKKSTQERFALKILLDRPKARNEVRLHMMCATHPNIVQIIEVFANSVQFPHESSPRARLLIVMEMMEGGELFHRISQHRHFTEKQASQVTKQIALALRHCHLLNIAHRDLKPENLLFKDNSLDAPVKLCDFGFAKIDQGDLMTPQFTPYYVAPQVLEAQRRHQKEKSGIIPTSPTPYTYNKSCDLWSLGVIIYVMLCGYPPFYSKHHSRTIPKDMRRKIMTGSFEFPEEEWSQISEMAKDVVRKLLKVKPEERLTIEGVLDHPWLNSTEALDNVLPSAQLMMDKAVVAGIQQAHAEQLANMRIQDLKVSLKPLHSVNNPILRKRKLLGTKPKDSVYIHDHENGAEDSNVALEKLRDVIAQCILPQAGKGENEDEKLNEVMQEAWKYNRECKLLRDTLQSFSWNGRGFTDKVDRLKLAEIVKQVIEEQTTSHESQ
Chain of Tyrosine-protein kinase JAK2 (Homo sapiens) (O60674 whole entry): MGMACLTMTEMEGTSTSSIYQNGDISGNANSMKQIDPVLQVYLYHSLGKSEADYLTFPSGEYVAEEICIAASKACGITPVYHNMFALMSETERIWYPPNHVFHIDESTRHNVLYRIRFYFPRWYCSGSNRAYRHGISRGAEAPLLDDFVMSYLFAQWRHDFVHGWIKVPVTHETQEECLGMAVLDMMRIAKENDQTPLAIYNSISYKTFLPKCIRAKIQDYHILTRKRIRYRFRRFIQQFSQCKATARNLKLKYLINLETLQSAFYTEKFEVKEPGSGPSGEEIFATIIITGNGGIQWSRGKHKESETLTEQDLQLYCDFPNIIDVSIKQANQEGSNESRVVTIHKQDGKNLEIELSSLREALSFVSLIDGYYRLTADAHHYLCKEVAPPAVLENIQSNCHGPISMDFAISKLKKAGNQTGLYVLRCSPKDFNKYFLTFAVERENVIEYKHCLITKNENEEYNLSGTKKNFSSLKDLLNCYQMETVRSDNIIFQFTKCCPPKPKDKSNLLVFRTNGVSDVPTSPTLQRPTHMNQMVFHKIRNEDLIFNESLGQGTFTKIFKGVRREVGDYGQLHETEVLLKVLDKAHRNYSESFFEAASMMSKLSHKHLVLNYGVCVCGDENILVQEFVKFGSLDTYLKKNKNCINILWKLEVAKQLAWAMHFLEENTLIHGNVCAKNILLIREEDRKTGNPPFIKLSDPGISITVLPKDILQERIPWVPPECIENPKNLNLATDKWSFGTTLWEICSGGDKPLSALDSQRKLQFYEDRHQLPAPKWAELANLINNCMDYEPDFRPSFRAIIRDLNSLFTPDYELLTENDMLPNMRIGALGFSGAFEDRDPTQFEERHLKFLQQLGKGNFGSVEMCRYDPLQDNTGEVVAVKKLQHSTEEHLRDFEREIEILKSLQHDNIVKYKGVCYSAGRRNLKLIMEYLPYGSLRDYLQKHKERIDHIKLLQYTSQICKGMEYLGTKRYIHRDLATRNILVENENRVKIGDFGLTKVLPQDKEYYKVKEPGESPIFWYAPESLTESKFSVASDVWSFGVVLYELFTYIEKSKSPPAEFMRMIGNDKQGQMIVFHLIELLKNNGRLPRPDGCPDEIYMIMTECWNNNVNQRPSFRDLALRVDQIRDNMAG
Chain of BDNF/NT-3 growth factors receptor (Homo sapiens) (Q16620 32-822 limits assumed): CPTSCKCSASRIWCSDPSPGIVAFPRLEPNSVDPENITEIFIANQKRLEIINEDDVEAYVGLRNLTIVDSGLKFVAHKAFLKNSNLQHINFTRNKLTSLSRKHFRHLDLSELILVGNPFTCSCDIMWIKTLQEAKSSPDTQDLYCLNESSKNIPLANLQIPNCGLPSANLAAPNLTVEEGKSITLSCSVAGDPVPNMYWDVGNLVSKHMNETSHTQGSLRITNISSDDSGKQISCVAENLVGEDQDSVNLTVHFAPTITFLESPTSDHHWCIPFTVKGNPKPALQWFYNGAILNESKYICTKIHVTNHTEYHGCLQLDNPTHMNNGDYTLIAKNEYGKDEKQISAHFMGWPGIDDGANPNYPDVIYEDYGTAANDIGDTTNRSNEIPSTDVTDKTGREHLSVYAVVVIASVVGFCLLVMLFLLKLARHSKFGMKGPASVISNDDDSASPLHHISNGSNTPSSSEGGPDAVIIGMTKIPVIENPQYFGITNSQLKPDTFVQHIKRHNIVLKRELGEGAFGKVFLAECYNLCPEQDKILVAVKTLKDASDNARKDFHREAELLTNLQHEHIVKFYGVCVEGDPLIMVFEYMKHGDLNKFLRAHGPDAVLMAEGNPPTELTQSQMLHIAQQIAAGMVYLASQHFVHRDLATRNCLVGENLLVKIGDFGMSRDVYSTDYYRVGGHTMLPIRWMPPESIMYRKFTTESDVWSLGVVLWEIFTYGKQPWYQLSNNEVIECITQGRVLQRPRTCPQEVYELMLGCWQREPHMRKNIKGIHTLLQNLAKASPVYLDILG
Chain of Mitogen-activated protein kinase 9 (Homo sapiens) (P45984 whole entry, looked up): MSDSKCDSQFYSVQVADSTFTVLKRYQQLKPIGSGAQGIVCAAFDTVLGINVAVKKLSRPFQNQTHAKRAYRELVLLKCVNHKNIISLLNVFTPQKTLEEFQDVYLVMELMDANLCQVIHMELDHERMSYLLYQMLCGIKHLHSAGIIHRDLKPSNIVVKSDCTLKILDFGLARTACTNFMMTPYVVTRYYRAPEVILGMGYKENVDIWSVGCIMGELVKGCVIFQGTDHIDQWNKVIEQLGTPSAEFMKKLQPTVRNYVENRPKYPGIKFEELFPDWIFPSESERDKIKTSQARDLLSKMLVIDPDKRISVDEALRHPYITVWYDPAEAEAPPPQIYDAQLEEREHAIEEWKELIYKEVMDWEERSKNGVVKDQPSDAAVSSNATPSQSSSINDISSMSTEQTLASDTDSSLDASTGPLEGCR
Chain of Serine/threonine-protein kinase Chk2 (Homo sapiens) (O96017 whole entry): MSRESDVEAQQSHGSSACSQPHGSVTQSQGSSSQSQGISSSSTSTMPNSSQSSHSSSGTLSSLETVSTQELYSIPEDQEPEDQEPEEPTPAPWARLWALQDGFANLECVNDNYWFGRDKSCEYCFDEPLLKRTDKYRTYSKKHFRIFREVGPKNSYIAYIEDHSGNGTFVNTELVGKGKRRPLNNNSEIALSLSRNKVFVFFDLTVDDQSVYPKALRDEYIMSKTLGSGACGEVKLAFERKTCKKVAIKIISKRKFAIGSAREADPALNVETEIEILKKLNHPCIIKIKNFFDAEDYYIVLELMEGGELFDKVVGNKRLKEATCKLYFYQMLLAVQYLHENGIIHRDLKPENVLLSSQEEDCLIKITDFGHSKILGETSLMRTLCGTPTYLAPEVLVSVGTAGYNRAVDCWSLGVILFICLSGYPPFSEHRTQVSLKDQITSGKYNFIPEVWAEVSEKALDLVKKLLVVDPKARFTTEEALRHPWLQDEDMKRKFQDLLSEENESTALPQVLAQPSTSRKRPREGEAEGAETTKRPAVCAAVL

GI50 [1]: 198 nM
Activity [2]: 116%
Activity [3]: 87%
Activity [4]: 96%
pIC50 [5]: 5.70
Activity [6]: 93%
Activity [8]: 108%
Activity [9]: 37%
Activity [10]: 120%
Activity [12]: 88%
Activity [13]: 63%
Activity [14]: 105%
GI50 [15]: 282 nM
Activity [16]: 105%
GI50 [17]: 1100 nM
Activity [18]: 114%
GI50 [19]: 1700 nM
Activity [20]: 62%
Activity [21]: 116%
Activity [22]: 100%
Activity [24]: 73%
Activity [27]: 96%
Activity [28]: 103%
Activity [30]: 87%
Activity [31]: 101%
Activity [33]: 100%
Activity [34]: 95%
Activity [35]: 124%
Activity [36]: 97%
Activity [37]: 109%
SMILES: O=C1Nc2ncccc2/C1=C1/Nc2ncccc2C1=O
GI50 [7]: 1070 nM
GI50 [11]: 1370 nM
GI50 [23]: 2270 nM
GI50 [25]: 1410 nM
Activity [26]: 17.48%
GI50 [29]: 2470 nM
GI50 [32]: 2190 nM
